Assay results: PMC7825275 (Cancer chemotherapy and pharmacology, 2019)

Assays:
[1] = tested on: patients with advanced solid tumors; type: in vivo, human
Summary of the method: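 Standard 3+3 escalation with modified Fibonacci steps. Oral veliparib was given every 12 h on days 1–7 of 21-day cycles, with IV carboplatin/paclitaxel on day 3. For the first 46 patients, cycle 1 was chemotherapy alone and DLT was scored in cycle 2; afterwards all three agents were given in cycle 1, which was the DLT cycle. Growth factors were barred in cycles 1–2. MTD was the highest dose with ≤1/6 DLTs.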

[2] = tested on: advanced solid malignancies; experiment: Tumor response by RECIST 1.0, veliparib with carboplatin and paclitaxel; type: in vivo, human
Summary of the method: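 Tumor response followed RECIST 1.0 on CT or MRI. Scans were done every 2 cycles; for the first 46 subjects, the first scan was after cycle 3 and then every 2 cycles. Oral veliparib was given twice daily on days 1–7, with IV carboplatin/paclitaxel, in 21-day cycles, up to 6 cycles recommended.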

[3] = Veliparib plasma pharmacokinetics; type: in vivo, human
[4] = Reported veliparib half-life; type: in vivo, human; details: for a 6.1 h half-life
patients [5] = details: with topotecan 0.6 mg on days 1-5; profound myelosuppression; cited from earlier work
[6] = tested on: previously untreated non-small cell lung cancer; details: with carboplatin (AUC=6) plus paclitaxel (200 mg/m^2), Japanese patients; cited from earlier work
patients [7] = details: out of 35 patients enrolled, with oral daily cyclophosphamide; cited from earlier work
[8] = Adenoid cystic of lung, 1 evaluable, with carboplatin and paclitaxel
[9] = Adrenalcortical carcinoma, 1 evaluable, with carboplatin and paclitaxel
[10] = All Patients, 67 evaluable, with carboplatin and paclitaxel
[11] = Ampulla of Vater, 1 evaluable, with carboplatin and paclitaxel
[12] = Bladder, 6 evaluable, with carboplatin and paclitaxel
[13] = Breast, 13 evaluable, with carboplatin and paclitaxel
[14] = Carcinoma of unknown origin, 3 evaluable, with carboplatin and paclitaxel
[15] = Cervix, 1 evaluable, with carboplatin and paclitaxel
[16] = Cholangiocarcinoma, 2 evaluable, with carboplatin and paclitaxel
[17] = Esophageal, 2 evaluable, with carboplatin and paclitaxel
[18] = Head & Neck, 8 evaluable, with carboplatin and paclitaxel
[19] = Level 1: veliparib 10 mg BID, carboplatin AUC 6, paclitaxel 150 mg/m^2, 5 evaluable
[20] = Level 4: veliparib 40 mg BID, carboplatin AUC 6, paclitaxel 175 mg/m^2, 3 evaluable
[21] = Level 5: veliparib 40 mg BID, carboplatin AUC 6, paclitaxel 200 mg/m^2, 12 evaluable
[22] = Level 7B: veliparib 100 mg BID, carboplatin AUC 6, paclitaxel 200 mg/m^2, 14 evaluable
[23] = Level 8: veliparib 120 mg BID, carboplatin AUC 6, paclitaxel 200 mg/m^2, 8 evaluable
[24] = Lung, 16 evaluable, with carboplatin and paclitaxel
[25] = Melanoma, 9 evaluable, with carboplatin and paclitaxel
[26] = Myxoid chondrosarcoma, 1 evaluable, with carboplatin and paclitaxel
[27] = Prostate, 1 evaluable, with carboplatin and paclitaxel
[28] = Stomach, 1 evaluable, with carboplatin and paclitaxel
[29] = Uterine, 1 evaluable, with carboplatin and paclitaxel
[30] = patients, oral veliparib 10-120 mg BID

## C[C@]1(c2nc3c(C(N)=O)cccc3[nH]2)CCCN1 [veliparib]
[1]; all dose levels
  patients with dose-limiting toxicities during DLT observation cycle: 8 patients
[1]; veliparib 80 mg bid
  DLTs at dose level 7: 1/6
[1]; veliparib 120 mg BID, paclitaxel 200 mg/m^2, carboplatin AUC 6, febrile neutropenia, hyponatremia
  DLTs at the MAD, patients with DLT of evaluable patients: 2 of 7
[1]; with paclitaxel 200 mg/m^2 and carboplatin AUC 6 (dose level 8)
  maximum administered dose (MAD), veliparib dose: 120 mg BID
[2]; [8]
  CR: 0
  ORR: 0/1 (0%)
  PD: 0
  PR: 0
[2]; [9]
  CR: 0
  ORR: 0/1 (0%)
  PD: 1
  PR: 0
[2]; [10]
  CR: 5
  ORR: 27/67 (40%)
  PD: 8
[2]; [11]
  CR: 0
  ORR: 0/1 (0%)
  PD: 0
  PR: 0
[2]; [12]
  CR: 1
  ORR: 3/6 (50%)
  PD: 1
  PR: 2
[2]; [13]
  CR: 3
  ORR: 9/13 (69%)
  PD: 2
  PR: 6
[2]; [14]
  CR: 0
  ORR: 1/3 (33%)
  PD: 0
  PR: 1
[2]; [15]
  CR: 0
  ORR: 0/1 (0%)
  PD: 1
  PR: 0
[2]; [16]
  CR: 0
  ORR: 0/2 (0%)
  PD: 0
  PR: 0
[2]; [17]
  CR: 0
  ORR: 0/2 (0%)
  PD: 0
  PR: 0
[2]; [18]
  CR: 0
  ORR: 3/8 (38%)
  PD: 0
  PR: 3
[2]; [19]
  CR: 0
  ORR: 2/5 (40%)
  PD: 1
  PR: 2
[2]; [20]
  CR: 0
  ORR: 1/3 (33%)
  PD: 0
  PR: 1
[2]; [21]
  CR: 2
  ORR: 6/12 (50%)
  PD: 1
  PR: 4
[2]; [22]
  CR: 0
  ORR: 3/14 (21%)
  PD: 3
  PR: 3
[2]; [23]
  CR: 0
  ORR: 4/8 (50%)
  PD: 1
  PR: 4
[2]; [24]
  CR: 1
  ORR: 7/16 (44%)
  PD: 2
  PR: 6
[2]; [25]
  CR: 0
  ORR: 1/9 (11%)
  PD: 1
  PR: 1
[2]; [26]
  CR: 0
  ORR: 0/1 (0%)
  PD: 0
  PR: 0
[2]; [27]
  CR: 0
  ORR: 1/1 (100%)
  PD: 0
  PR: 1
[2]; [28]
  CR: 0
  ORR: 1/1 (100%)
  PD: 0
  PR: 1
[2]; [29]
  CR: 0
  ORR: 1/1 (100%)
  PD: 0
  PR: 1
[3]; P=0.049 by exact Wilcoxon
  AUC on day 3 in the presence of carboplatin and paclitaxel (AUC0-12) vs day 1 veliparib alone (AUC0-inf): barely significantly lower than expected
[3]; day 1 vs day 3
  Cmax in the absence vs presence of carboplatin and paclitaxel: similar
[3]; for a 5.1 h half-life, not observed for Cmax nor AUC
  expected accumulation ratio by day 3 based on observed half-life: 1.20
[3]; human, plasma, po
  half-life: 5.1 h
[3]; [30]
  apparent clearance: 27.5 L/h
  exposure versus dose: increase linearly with dose
[4]
  expected accumulation ratio by day 3 based on reported half-life: 1.34
Patients [5]
  MTD, veliparib dose: 10 mg bid
[6]
  MTD, veliparib dose: 120 mg
Patients [7]
  partial responses: seven
